From PubChem
Rows were chosen to be rich in hits. Some 1.8% of all compounds tested hit in one or more screens of this group.
STEP inh – STEP (human) phosphatase inhibition; actives 0.25% (n = 360,000); recombinant STEP, OMFP fluorogenic substrate, fluorescence; inhibition, % at 20 µM; AID 588621;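 active = inhibition at 20 µM, scaled per plate between control wells, above about 37%, limit read from the data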
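Assay system: isolated STEP enzyme / Timing: 20 min at room temperature, dark / Doses: 20 µM, 1% DMSO / Technique: fluorescence intensity, excitation 480 nm, emission 540 nm / Reagent: fluorogenic phosphatase substrate OMFP at 25 µM final / Measure: percent inhibition scaled to no-enzyme and uninhibited-enzyme controls, plate-pattern corrected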
Scp1 inh – inhibitors of human Scp-1 phosphatase; Q9GZU7; Recombinant Scp1, phosphopeptide, malachite green phosphate absorbance; inhibition, % at 20 µM; actives 0.88% (n = 340,000); AID 493091;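 active = inhibition above about 50% at 20 µM, limit read from the data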
Target sequence (Q9GZU7 76-261 limits assumed): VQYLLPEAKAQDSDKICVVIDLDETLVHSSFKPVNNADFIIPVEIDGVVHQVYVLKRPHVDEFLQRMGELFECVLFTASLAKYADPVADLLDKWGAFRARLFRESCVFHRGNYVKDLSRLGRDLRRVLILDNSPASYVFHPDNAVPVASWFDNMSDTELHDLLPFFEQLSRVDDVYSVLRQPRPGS
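assay system = SCP-1 phosphatase catalytic domain, residues 76-261 | buffer or medium = 50 mM Tris acetate pH 5.5, 0.005% Tween-20, 10 mM MgCl2 | incubation = enzyme reaction 45 min at room temperature, colour 5 min, stabilisation 30 min | signal = Phosphate-binding colour reagent, absorbance read at 630 nm | measure = % inhibition at 20 µM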
SUMO1 PPI mod – SUMO1-SIM interaction modulation | inhibition, % at 20 µM | actives 0.33% (n = 360,000) | P63165 | SUMO1 binding to a labelled peptide, TR-FRET, 1 h; in the data active = inhibition above about 37%
Target sequence (P63165 whole entry, looked up): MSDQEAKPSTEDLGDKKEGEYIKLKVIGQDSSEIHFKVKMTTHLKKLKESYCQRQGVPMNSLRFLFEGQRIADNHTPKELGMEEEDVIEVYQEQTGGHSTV
LMPTP block – LMPTP (human) inhibition; recombinant LMPTP-A, OMFP fluorogenic substrate, fluorescence intensity; inhibition, % at 20 µM; actives 0.22% (n = 360,000);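 active = compounds that cut the enzyme signal by at least half of the control window in the single-dose screen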
Target sequence (P24666 whole entry, looked up): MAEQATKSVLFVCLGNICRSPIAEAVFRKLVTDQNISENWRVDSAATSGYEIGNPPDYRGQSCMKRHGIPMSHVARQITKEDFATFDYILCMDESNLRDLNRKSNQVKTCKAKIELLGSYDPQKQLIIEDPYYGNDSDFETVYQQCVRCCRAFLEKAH
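Test system – LMPTP-A enzyme · Amount – LMPTP-A at 0.625 nM final in the reaction · Buffer or medium – Bis-Tris pH 6.0, DTT, detergent · Reagent – OMFP 400 µM · Doses – single 20 µM dose · Schedule – reaction 50 min, room temperature, dark · Detection – fluorescence intensity of OMFP turnover product · Evaluation – percent inhibition versus substrate-only and uninhibited controls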
DNMT1 inh – inhibitors of human DNMT1; actives 0.83% (n = 360,000); DNMT1 molecular beacon, Hinp1I cleavage, fluorescence; inhibition (reported as % activation of signal), % at 10 µM; P26358; in the data active = inhibition above about 50%
Numbers stand for hits.

`CCCC[C@@H]1CNC(=O)C(=O)N1CCCC` gave SUMO1 PPI mod 49 and LMPTP block inactive.
`Nc1ccc(Cc2ccc(N)c(O)c2)cc1O` gave STEP inh inactive, Scp1 inh inactive, SUMO1 PPI mod inactive, LMPTP block 50 and DNMT1 inh inactive.
`Cc1[nH]n(-c2ccccc2)c(=S)c1C=Nc1cccc([N+](=O)[O-])c1` gave STEP inh inactive, Scp1 inh 87, SUMO1 PPI mod inactive, LMPTP block inactive and DNMT1 inh inactive.
Screening Cc1cc(C)c2c(c1)NC(C(=O)O)C1CC=CC21 (configuration not stated) returned STEP inh inactive, Scp1 inh 72, SUMO1 PPI mod 42, LMPTP block inactive and DNMT1 inh 76.
O=C(Cc1cccc(C(F)(F)F)c1)Nc1cc(S(=O)(=O)N2CCOCC2)ccc1N1CCCC1 was read as STEP inh inactive, Scp1 inh inactive, SUMO1 PPI mod inactive, LMPTP block inactive and DNMT1 inh inactive.
For O=C1c2ccccc2C(=O)c2c([N+](=O)[O-])ccc(O)c21 the results were STEP inh inactive, Scp1 inh 67.3, SUMO1 PPI mod inactive, LMPTP block inactive and DNMT1 inh inactive.
For Cc1ccc(Nc2ccc(N)cc2S(=O)(=O)O)cc1 the results were STEP inh inactive, Scp1 inh inactive, SUMO1 PPI mod inactive, LMPTP block 67.1 and DNMT1 inh inactive.
`COc1ccc(CNC(=O)/C=C/[C@H]2O[C@@H](n3ccc(=O)[nH]c3=O)[C@H](O)[C@@H]2O)cc1` gave STEP inh inactive, SUMO1 PPI mod inactive, LMPTP block inactive and DNMT1 inh inactive.
O=C(N/N=C/c1ccco1)c1cccc(N2CCCC2=O)c1 was read as STEP inh inactive, Scp1 inh inactive, SUMO1 PPI mod inactive, LMPTP block inactive and DNMT1 inh inactive.
CCCc1cc(=O)oc2cc(OCC(=O)NCc3cccs3)ccc12 was read as STEP inh inactive, Scp1 inh inactive, SUMO1 PPI mod inactive, LMPTP block inactive and DNMT1 inh inactive.
For O=C(COc1ccc2c(-c3ccccc3)cc(=O)oc2c1)Nc1ccc(CN2CCOCC2)cc1 the results were STEP inh inactive, Scp1 inh inactive, SUMO1 PPI mod inactive, LMPTP block inactive and DNMT1 inh inactive.
`O=C(C[C@@H]1CC[C@@H]2[C@H](COC[C@H](O)CN2CCC(F)(F)F)O1)NCc1ccc2c(c1)OCO2` gave SUMO1 PPI mod inactive and LMPTP block inactive.
For O=C(CCl)Nc1ccc(-c2ccccc2)cc1 the results were STEP inh inactive, Scp1 inh inactive, SUMO1 PPI mod 56.0, LMPTP block inactive and DNMT1 inh inactive.
`N=c1c2c3c(sc2nc2n1CCCCC2)CCCCC3` gave STEP inh 42, Scp1 inh inactive, SUMO1 PPI mod inactive, LMPTP block inactive and DNMT1 inh inactive.
For Cc1csc(NC(=O)c2ccc(Br)s2)n1 the results were STEP inh inactive, Scp1 inh 77.0, SUMO1 PPI mod inactive, LMPTP block inactive and DNMT1 inh inactive.
COC(=O)c1ccc2c(c1)C(C)(C)C(/C=C/c1ccc(O)cc1)=[N+]2C was read as STEP inh inactive, Scp1 inh 99.4, SUMO1 PPI mod inactive, LMPTP block inactive and DNMT1 inh inactive.
Screening Oc1c(Cl)cc(Cl)cc1C=Nc1ccc(N2CCOCC2)cc1 returned STEP inh inactive, Scp1 inh inactive, SUMO1 PPI mod inactive, LMPTP block inactive and DNMT1 inh inactive.
For COc1cc(CNc2ncnc3c2ncn3[C@H]2CN(Cc3ccc4c(c3)OCO4)C[C@@H](CO)O2)cc(OC)c1OC the results were STEP inh inactive, SUMO1 PPI mod inactive, LMPTP block inactive and DNMT1 inh inactive.
COc1ccc(N(C(=O)Cn2nnc(-c3ccc(Cl)cc3)n2)C(C(=O)NCC2CCCO2)c2ccncc2)cc1 (configuration not stated) was read as STEP inh inactive, Scp1 inh inactive, SUMO1 PPI mod inactive, LMPTP block inactive and DNMT1 inh inactive.
Screening O=C1CCC(C(=O)OCC(=O)Nc2ccccc2Br)=NN1 returned STEP inh inactive, SUMO1 PPI mod inactive, LMPTP block inactive and DNMT1 inh inactive.
`CCCCn1c(NC(=O)c2ccccc2)c(C#N)c2nc3ccccc3nc21` gave STEP inh inactive, Scp1 inh inactive, SUMO1 PPI mod 42, LMPTP block inactive and DNMT1 inh 76.
For O=C1C=C(Nc2ccc(F)cc2)c2ccccc2C1=O the results were STEP inh inactive, Scp1 inh inactive, SUMO1 PPI mod inactive, LMPTP block inactive and DNMT1 inh 54.
`COC(=O)Cn1c(C)c(C(C)=O)c(C(C)=O)c1C` gave STEP inh inactive, Scp1 inh inactive, SUMO1 PPI mod 48, LMPTP block inactive and DNMT1 inh inactive.
Screening O=C1CCCN1CCCNc1nc(NCc2ccccc2)nc2ccsc12 returned STEP inh inactive, SUMO1 PPI mod inactive, LMPTP block 67.5 and DNMT1 inh inactive.
CCc1nn(CC(=O)NCCCN2CCN(CC)CC2)c(=O)c2cc3occc3n12 was read as STEP inh inactive, Scp1 inh inactive, SUMO1 PPI mod inactive, LMPTP block inactive and DNMT1 inh inactive.
For Cc1ccc(/C=C2/C(=N)N3N=C(CC(=O)N4CCCC4)SC3=NC2=O)o1 the results were STEP inh inactive, Scp1 inh inactive, SUMO1 PPI mod inactive, LMPTP block inactive and DNMT1 inh inactive.
Screening O=C(Nc1ccccc1F)NC1CC1 returned STEP inh inactive, Scp1 inh inactive, SUMO1 PPI mod 56, LMPTP block inactive and DNMT1 inh inactive.
For Cc1ccc(S(=O)(=O)Cn2nnnc2C(C(C)C)N2CCC(C(N)=O)CC2)cc1 (configuration not stated) the results were STEP inh inactive, Scp1 inh inactive, SUMO1 PPI mod inactive, LMPTP block inactive and DNMT1 inh inactive.
For CN(C(=O)COC(=O)c1ccc(-c2ccc(O)cc2)cc1)C1CCS(=O)(=O)C1 (configuration not stated) the results were STEP inh inactive, Scp1 inh inactive, SUMO1 PPI mod 39, LMPTP block inactive and DNMT1 inh inactive.
Screening Cc1cccc(C)c1NC(=O)C1(C)CSCC(=O)N1CCC(C)C (configuration not stated) returned SUMO1 PPI mod inactive and LMPTP block inactive.
`CCOC(=O)C1(Cc2ccc(OC)cc2)CCN(C(=O)[C@@H]2CCCN2C(C)=O)CC1` gave STEP inh inactive, Scp1 inh inactive, SUMO1 PPI mod inactive, LMPTP block inactive and DNMT1 inh inactive.
For c1ccc(NN(Cc2ccccn2)c2ccccc2)cc1 the results were STEP inh inactive, SUMO1 PPI mod inactive, LMPTP block inactive and DNMT1 inh inactive.
Cc1cc(-c2n[nH]c(=S)n2/N=C/c2ccc(Cl)c([N+](=O)[O-])c2)n[nH]1 was read as STEP inh inactive, Scp1 inh inactive, SUMO1 PPI mod inactive, LMPTP block inactive and DNMT1 inh inactive.
COC(=O)c1cc2c(n1S(=O)(=O)c1ccc(C)cc1)C(=O)C(=O)c1[nH]cc(C(=O)OCc3ccccc3)c1-2 was read as STEP inh inactive, Scp1 inh inactive, SUMO1 PPI mod inactive, LMPTP block inactive and DNMT1 inh 82.
